The nature of assay [1]: Displacement of 5-(3-(4-(((5S,6S)-10-(3,5-dichlorophenylsulfonyl)-2-oxo-5-vinyl-3,10-diazabicyclo[4.3.1]decan-3-yl)methyl)-1H-1,2,3-triazol-1-yl)propylcarbamoyl)-2-(6-(dimethylamino)-3-(dimethyliminio)-3,10-dihydroanthracen-9-yl)benzoate from Candida albicans FKBP12 after 30 mins by fluorescence polarization assay. An outline of the steps: (§1)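 Competitive fluorescence polarization against a TAMRA-labelled tracer in 20 mM NaCl, 20 mM HEPES pH 8.0, 0.002% Tween20. Ligand serially diluted 1:1 in DMSO, then diluted 50-fold into tracer-containing buffer and added to protein. Equilibrated 30 min at room temperature before polarization read. Competition curves fitted.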
Background: In fluorescence polarisation assays a small probe gives low polarisation when free and higher when bound to something large.

In assay [2] the target is Peptidyl-prolyl cis-trans isomerase FKBP1A (Homo sapiens, UniProt P62942). In words: Displacement of 5-(3-(4-(((5S,6S)-10-(3,5-dichlorophenylsulfonyl)-2-oxo-5-vinyl-3,10-diazabicyclo[4.3.1]decan-3-yl)methyl)-1H-1,2,3-triazol-1-yl)propylcarbamoyl)-2-(6-(dimethylamino)-3-(dimethyliminio)-3,10-dihydroanthracen-9-yl)benzoate from human FKBP12 after 30 mins by fluorescence polarization assay. An outline of the steps:
as §1

Another assay deals with Plasmodium falciparum. Briefly: Antiparasitic activity against Plasmodium falciparum 3D7 infected in human RBC assessed as decrease in parasitemia after 60 hrs by Hoechst 33342 staining-based flow cytometric method. The format is functional. The following applies: 3D7, 60 h. An outline of the steps: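 Sorbitol-synchronized early-stage parasites, adjusted to 1% parasitemia at 2% hematocrit. Serial dilutions of compound in DMSO (≤0.05% per well) applied in triplicate for 60 h. Cells stained with 16.2 μM Hoechst 33342 in PBS for 20 min at room temperature. Parasitemia read by flow cytometry; IC50 estimated from dose–response curves.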
(In general: Flow cytometry measures light scatter and fluorescence of single cells or particles in a stream.)

In another assay the test system is Legionella pneumophila. Briefly: Antibacterial activity against Legionella pneumophila Corby infected in differentiated human THP1 cells assessed as bacterial growth inhibition after 24 hrs. It counts as functional. An outline of the steps:
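THP-1 monocytes at 5 × 10^5 cells/mL were differentiated with 100 nM PMA for 2 days. L. pneumophila Corby grown 3 days on BCYE agar was added at MOI 1. After 2 h, extracellular bacteria were washed off with PBS and compound was added in medium (control 1% DMSO). At 2 and 24 h, cells were lysed with 0.1% Triton X-100 and dilutions plated on BCYE. Colonies counted after 3–4 days at 37 °C. Three independent experiments in duplicate.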

Assay [3] is described as follows: Displacement of 5-(3-(4-(((5S,6S)-10-(3,5-dichlorophenylsulfonyl)-2-oxo-5-vinyl-3,10-diazabicyclo[4.3.1]decan-3-yl)methyl)-1H-1,2,3-triazol-1-yl)propylcarbamoyl)-2-(6-(dimethylamino)-3-(dimethyliminio)-3,10-dihydroanthracen-9-yl)benzoate from […] FKBP35 after 30 mins by fluorescence polarization assay. Also noted: species or system Plasmodium falciparum. The gist of the method:
as §1

Assay [4] has as its target Outer membrane protein MIP (Legionella pneumophila, UniProt Q70YI1). In words: Displacement of 5-(3-(4-(((5S,6S)-10-(3,5-dichlorophenylsulfonyl)-2-oxo-5-vinyl-3,10-diazabicyclo[4.3.1]decan-3-yl)methyl)-1H-1,2,3-triazol-1-yl)propylcarbamoyl)-2-(6-(dimethylamino)-3-(dimethyliminio)-3,10-dihydroanthracen-9-yl)benzoate from Legionella pneumophila Mip after 30 mins by fluorescence polarization assay. The gist of the method:
as §1

Assay [5] addresses T1, Peptidyl-prolyl cis-trans isomerase Mip (Chlamydia pneumoniae, UniProt Q9Z7P3).
T1 sequence (Q9Z7P3 whole entry): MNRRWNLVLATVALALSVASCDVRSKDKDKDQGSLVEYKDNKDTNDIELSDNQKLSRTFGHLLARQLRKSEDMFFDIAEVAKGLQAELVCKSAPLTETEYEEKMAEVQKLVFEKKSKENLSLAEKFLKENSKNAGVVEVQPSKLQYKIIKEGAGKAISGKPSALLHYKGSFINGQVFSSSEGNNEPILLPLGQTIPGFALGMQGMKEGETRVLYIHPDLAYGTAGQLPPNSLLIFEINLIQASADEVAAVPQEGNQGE
Briefly: Displacement of 5-(3-(4-(((5S,6S)-10-(3,5-dichlorophenylsulfonyl)-2-oxo-5-vinyl-3,10-diazabicyclo[4.3.1]decan-3-yl)methyl)-1H-1,2,3-triazol-1-yl)propylcarbamoyl)-2-(6-(dimethylamino)-3-(dimethyliminio)-3,10-dihydroanthracen-9-yl)benzoate from Chlamydia pneumoniae Mip after 30 mins by fluorescence polarization assay. An outline of the steps: as §1

Assay [6] is described as follows: Displacement of 5-(3-(4-(((5S,6S)-10-(3,5-dichlorophenylsulfonyl)-2-oxo-5-vinyl-3,10-diazabicyclo[4.3.1]decan-3-yl)methyl)-1H-1,2,3-triazol-1-yl)propylcarbamoyl)-2-(6-(dimethylamino)-3-(dimethyliminio)-3,10-dihydroanthracen-9-yl)benzoate from Chlamydia trachomatis Mip after 30 mins by fluorescence polarization assay. An outline of the steps:
as §1

In assay [7] the test system is Chlamydia pneumoniae. Briefly: Antibacterial activity against Chlamydia pneumoniae CWL029 infected in human Hep2 or HeLa cells assessed as decrease in inclusion size at 10 uM after 48 hrs by immunofluorescent staining-based assay. The format is functional, cell-based. An outline of the steps: (§2)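 HEp-2 or HeLa cells, 3.5 × 10^4 per well in RPMI1640 with 5% FBS, nonessential amino acids and 2 mM glutamine, grown overnight at 37 °C in 5% CO2. Inhibitor added at infection (C. pneumoniae CWL029 0.2 IFU/cell; C. trachomatis serovar D 0.5 IFU/cell). Plates centrifuged at 700g for 1 h at 35 °C, then incubated 48 h. Inclusions stained with anti-chlamydial-LPS immunofluorescence and host cells counterstained with Evans Blue. Recoverable bacteria normalized to untreated controls.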

Assay [8] deals with Chlamydia pneumoniae. In words: Antibacterial activity against Chlamydia pneumoniae CWL029 infected in human Hep2 or HeLa cells assessed as decrease in generation of infectious elementary bodies at 10 uM after 48 hrs by immunofluorescent staining-based assay. It counts as functional, cell-based. An outline of the steps:
as §2

The subject of another assay is Chlamydia trachomatis. Briefly: Antibacterial activity against Chlamydia trachomatis Serovar D infected in human Hep2 or HeLa cells assessed as decrease in generation of infectious elementary bodies at 10 uM after 48 hrs by immunofluorescent staining-based assay. The format is functional, cell-based. An outline of the steps: as §2

Activity calls are given as the source filed them. No cut-off for these calls is given here.

Peptidyl-prolyl cis-trans isomerase FKBP1A, sequence (P62942 whole entry): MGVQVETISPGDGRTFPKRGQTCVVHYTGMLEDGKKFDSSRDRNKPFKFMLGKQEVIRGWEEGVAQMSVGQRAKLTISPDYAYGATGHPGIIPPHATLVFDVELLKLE
Outer membrane protein MIP, sequence (Q70YI1 21-233 limits assumed): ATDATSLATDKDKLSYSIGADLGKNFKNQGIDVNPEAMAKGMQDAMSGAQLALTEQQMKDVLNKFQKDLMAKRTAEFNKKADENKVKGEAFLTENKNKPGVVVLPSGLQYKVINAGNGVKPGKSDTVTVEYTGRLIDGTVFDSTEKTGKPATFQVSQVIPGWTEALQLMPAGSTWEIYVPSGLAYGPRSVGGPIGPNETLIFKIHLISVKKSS

In the case of `C=C[C@H]1CN(Cc2ccccn2)C(=O)[C@@H]2CCC[C@H]1N2S(=O)(=O)c1ccc(-c2ncccn2)cc1`, the affinity in [1], expressed as Ki, was 52 nM. With `C=C[C@H]1CN(CC(=O)O)C(=O)[C@@H]2CCC[C@H]1N2S(=O)(=O)c1cc(Cl)cc(Cl)c1`, the inhibition constant (Ki) – broadly, a measure of affinity in units of concentration, obtained from inhibition or displacement – in assay [2] was 7 to 25 nM. With `C=C[C@@H]1CN(CCN(C)C)C(=O)[C@@H]2CCC[C@H]1N2S(=O)(=O)c1cc(Cl)cc(Cl)c1`, in assay [2], the Ki lay within 7 to 25 nM.

In assay [2], `C=C[C@H]1CN(CCOCC)C(=O)[C@@H]2CCC[C@H]1N2S(=O)(=O)c1cc(Cl)cc(Cl)c1` came in with a Ki of 21.1 nM. `C=C[C@H]1CN(CC#N)C(=O)[C@@H]2CCC[C@H]1N2S(=O)(=O)c1cc(Cl)cc(Cl)c1` showed a Ki in assay [2] of 49 to 80 nM.

In the case of `C=C[C@H]1CN(CCCOC)C(=O)[C@@H]2CCC[C@H]1N2S(=O)(=O)c1cc(Cl)cc(Cl)c1`, the Ki in assay [2] turned out to be 143 nM.

Take `C=C[C@@H]1CN(CCF)C(=O)[C@@H]2CCC[C@H]1N2S(=O)(=O)c1cc(Cl)cc(Cl)c1`: the Ki in assay [2] is 49 to 80 nM. Still for that read-out and setting: as for `C=C[C@H]1CN(Cc2ncccc2F)C(=O)[C@@H]2CCC[C@H]1N2S(=O)(=O)c1cc(Cl)cc(Cl)c1`, the figure is 11.8 nM; as for `C=C[C@H]1CN(CCNC)C(=O)[C@@H]2CCC[C@H]1N2S(=O)(=O)c1cc(Cl)cc(Cl)c1`, 7 to 25 nM. As to `CC[C@H]1CN(CCOC)C(=O)[C@@H]2CCC[C@H]1N2S(=O)(=O)c1cc(Cl)cc(Cl)c1`, the IC50 (as a rule, the concentration needed to halve the response being measured) in the assay on Plasmodium falciparum was determined as 8300 nM. The “growth inhibition (GI)” value in the assay with Legionella pneumophila was “Dose-dependent effect”. Consider `C=C[C@H]1CN(CCCCOC)C(=O)[C@@H]2CCC[C@H]1N2S(=O)(=O)c1cc(Cl)cc(Cl)c1`, for which, in [2], the inhibition constant Ki came out at 249 nM. This counts as sub-micromolar.

For the compound `C=C[C@H]1CN(CC(N)=O)C(=O)[C@@H]2CCC[C@H]1N2S(=O)(=O)c1cc(Cl)cc(Cl)c1`, the Ki in [2] fell in the range of 7 to 25 nM. Same read-out and setting: as for `C=C[C@H]1CN(CCOC)C(=O)[C@@H]2CCC[C@H]1N2S(=O)(=O)c1cc(Cl)cc(Cl)c1`, the figure is 18.8 nM; as for `C=C[C@H]1CN(C)C(=O)[C@@H]2CCC[C@H]1N2S(=O)(=O)c1cc(Cl)cc(Cl)c1`, 49 to 80 nM; as for `C=C[C@H]1CN(CC(=O)OCC)C(=O)[C@@H]2CCC[C@H]1N2S(=O)(=O)c1cc(Cl)cc(Cl)c1`, 7 to 25 nM. Regarding `C=C[C@H]1CN(Cc2ccco2)C(=O)[C@@H]2CCC[C@H]1N2S(=O)(=O)c1cc(Cl)cc(Cl)c1`, the Ki in assay [1] came out at 1490 nM; in assay [3], 5220 nM; in assay [4], 6590 nM; in assay [5] it was 315 nM; in assay [6], 1820 nM. Further, the outcome in the assay on Chlamydia pneumoniae [7], in the assay on Chlamydia pneumoniae [8] and with Chlamydia trachomatis was Active. Compound `C=C[C@H]1CNC(=O)[C@@H]2CCC[C@H]1N2S(=O)(=O)c1cc(Cl)cc(Cl)c1` gave a Ki in assay [2] of 49 to 80 nM.

Take `C#CCN1C[C@H](C=C)[C@H]2CCC[C@@H](C1=O)N2S(=O)(=O)c1cc(Cl)cc(Cl)c1`: the inhibition constant (Ki) in assay [2] is 49 to 80 nM.

The record behind these values is ChEMBL document CHEMBL4043294, “Chemogenomic Profiling of Human and Microbial FK506-Binding Proteins” (J Med Chem, 2018).
